Laboratory results from ChEMBL document CHEMBL3745683, “Regulatory effect of hydroquinone-tetraethylene glycol conjugates on zebrafish pigmentation” (Bioorg Med Chem Lett, 2016).
The source made the active and inactive calls.

What was measured:
[1] = Drug degradation of compound assessed as Cu2+-mediated oxidation; assay type: physicochemical
Outline: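 Compound at 0.1 mM in 1X PBS, pH 7.4, was treated with 20 μM Cu2+. UV absorption spectra were recorded over a time course.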

[2] = 1-Octanol-water partition coefficient, log P of the compound by UV spectrophotometry-based shake flask method; assay type: physicochemical
[3] = Drug degradation assessed as hydrolysis in 1M NaOH […] by HPLC analysis; assay type: physicochemical; conditions: buffer
Danio rerio [4] = species on record: Danio rerio; assay: Depigmentation effect on zebrafish assessed as increase in binary threshold incubated for 63 hrs post fertilization by microscopic analysis; assay type: functional, organism-based
Outline: (§1)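 Synchronized zebrafish embryos were kept in embryo medium containing compound at 50, 100 or 200 μM, added from DMSO to a final 0.1%. Mock control was 0.1% DMSO; positive control was HQ at 100 μM. Larval pigment spots were selected manually from dorsal-view microscope images, excluding eyes and yolk. Image analysis gave binary threshold, histogram and black-spot size; eye colour was scored visually. Data are means ± SEM versus mock.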

Danio rerio [5] = species on record: Danio rerio; assay: Depigmentation effect on zebrafish assessed as decrease in size of black spots incubated for 63 hrs post fertilization by microscopic analysis; assay type: functional, organism-based; outline: as §1
Danio rerio [6] = species on record: Danio rerio; assay: Depigmentation effect on zebrafish assessed as increase in histogram of black spots incubated for 63 hrs post fertilization by microscopic analysis; assay type: functional, organism-based; outline: as §1
[7] = Photostability of compound after 18 hrs under UV irradition condition; assay type: physicochemical
Outline: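 Compound at 0.1 mM in 1X PBS, pH 7.4, was exposed to UV at ambient conditions for 18 h. UV spectra were compared before and after exposure; the HQ absorption band is at 289 nm.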

[8] = Cytotoxicity against human HF16 cells assessed as decrease in cell viability at 200 uM after 24 hrs by MTT assay; assay type: cell-based
Outline: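 HF-16 human fetal foreskin fibroblasts exposed to compound at 200 μM, with 0.1% DMSO as vehicle control, for 24 hr. Viability was read by MTT assay. Data are means ± SEM, compared against the vehicle control.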

Danio rerio [9] = species on record: Danio rerio; assay: Depigmentation effect on zebrafish assessed as eye color change from black to gray incubated for 63 hrs post fertilization by microscopic analysis; assay type: functional, organism-based; outline: as §1
Danio rerio [10] = species on record: Danio rerio; assay: Inhibition of alpha-MSH-induced pigmentation in zebrafish assessed as increase in binary threshold pre-treated with 0.2 mM compound at 9 hrs post fertilization followed by compound exposure for 37 hrs by microscopic analysis; assay type: functional, organism-based
Danio rerio [11] = species on record: Danio rerio; assay: Inhibition of alpha-MSH-induced pigmentation in zebrafish assessed as decrease in size of black spots pre-treated with 0.2 mM compound at 9 hrs post fertilization followed by compound exposure for 37 hrs by microscopic analysis; assay type: functional, organism-based
Danio rerio [12] = species on record: Danio rerio; assay: Inhibition of pigmentation in zebrafish assessed as decrease in size of black spots pre-treated with 0.2 mM compound at 9 hrs post fertilization followed by compound exposure for 37 hrs by microscopic analysis; assay type: functional, organism-based
Danio rerio [13] = species on record: Danio rerio; assay: Inhibition pigmentation in zebrafish assessed as increase in binary threshold pre-treated with 0.2 mM compound at 9 hrs post fertilization followed by compound exposure for 37 hrs by microscopic analysis; assay type: functional, organism-based
Danio rerio [14] = species on record: Danio rerio; assay: Inhibition pigmentation in zebrafish assessed as increase in binary threshold pre-treated with 0.2 mM compound at 9 hrs post fertilization followed by mock treatment for 37 hrs by microscopic analysis; assay type: functional, organism-based
Danio rerio [15] = species on record: Danio rerio; assay: Inhibition of pigmentation in zebrafish assessed as decrease in size of black spots pre-treated with 0.2 mM compound at 9 hrs post fertilization followed by mock treatment for 37 hrs by microscopic analysis; assay type: functional, organism-based
[16] = Drug degradation assessed as hydrolysis at pH 3 to 9 by HPLC analysis; assay type: physicochemical; conditions: buffer
Danio rerio [17] = species on record: Danio rerio; assay: Inhibition of pigmentation in zebrafish assessed as increase in histogram of black spots pre-treated with 0.2 mM compound at 9 hrs post fertilization followed by compound exposure for 37 hrs by microscopic analysis; assay type: functional, organism-based
Danio rerio [18] = species on record: Danio rerio; assay: Inhibition of pigmentation in zebrafish assessed as increase in histogram of black spots pre-treated with 0.2 mM compound at 9 hrs post fertilization followed by mock treatment for 37 hrs by microscopic analysis; assay type: functional, organism-based
Danio rerio [19] = species on record: Danio rerio; assay: Inhibition of alpha-MSH-induced pigmentation in zebrafish assessed as increase in histogram of black spots pre-treated with 0.2 mM compound at 9 hrs post fertilization followed by compound exposure for 37 hrs by microscopic analysis; assay type: functional, organism-based

Stability [1]	logP [2]	Stability [3]	Stability [7]	Stability [16]	Drug degradation ([1]; TDE = time-dependent effect)	SMILES	Activity (Danio rerio [4])	Activity (Danio rerio [5])	Activity (Danio rerio [6])	Activity [8]	Activity (Danio rerio [9])	inhibition (Danio rerio [10])	inhibition (Danio rerio [11])	inhibition (Danio rerio [12])	inhibition (Danio rerio [13])	inhibition (Danio rerio [14])	inhibition (Danio rerio [15])	inhibition (Danio rerio [17])	inhibition (Danio rerio [18])	inhibition (Danio rerio [19])
Stable	-0.036	Unstable	Stable			COCCOCCOCCOCC(=O)Oc1ccc(O)cc1	Dose-dependent effect	Dose-dependent effect	Dose-dependent effect	Toxic	Dose-dependent effect									
Stable	-0.026		Stable	Stable		COCCOCCOCCOCCOc1ccc(O)cc1	Dose-dependent effect	Dose-dependent effect	Dose-dependent effect	Non-toxic	Dose-dependent effect	Active	Active	Active	Active	inactive	inactive	Active	inactive	Active
	0.25		Unstable		tde	Oc1ccc(O)cc1 [HYDROQUINONE]				Toxic										
